Data from ChEMBL document CHEMBL1157135, “Synthesis and structure-activity relationships of potent 4-fluoro-2-cyanopyrrolidine dipeptidyl peptidase IV inhibitors” (Bioorg Med Chem, 2008).
Active and inactive are the calls of the source. The rule behind the calls is not given here.

Experiments:
Rattus norvegicus [1] = assay: Reduction of hyperglycemia in Zucker fatty rat at 0.1 mg/kg, po after 30 mins by OGTT; type: functional, organism-based; design: dose 0.1 mg/kg
Summary of the method: (§1)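 Male Zucker fatty rats (lean controls), 10 weeks, fasted overnight, n = 6. Compound in distilled water given orally (0.1 or 0.3 mg/kg) 30 min before oral glucose 2 g/kg. Orbital sinus blood under ether anesthesia at set times; plasma glucose, insulin and DPP-IV activity measured. Mean ± SE; Dunnett's or Student's t-test vs vehicle.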

Rattus norvegicus [2] = assay: Increase in insulin secretion in Zucker fatty rat plasma at 0.3 mg/kg, po after 30 mins by OGTT; type: functional, organism-based; design: dose 0.3 mg/kg; summary of the method: as §1
Rattus norvegicus [3] = assay: Inhibition of DPP4 activity in Zucker fatty rat plasma at 0.1 mg/kg, po upto 120 mins by OGTT; type: functional, organism-based; design: dose 0.1 mg/kg; summary of the method: as §1
Rattus norvegicus [4] = assay: Reduction of hyperglycemia in Zucker fatty rat at 0.3 mg/kg, po by after 30 mins OGTT; type: functional, organism-based; design: dose 0.3 mg/kg; summary of the method: as §1
Rattus norvegicus [5] = assay: Inhibition of DPP4 activity in Zucker fatty rat plasma at 0.3 mg/kg, po after 15 mins by OGTT; type: functional, organism-based; design: dose 0.3 mg/kg; summary of the method: as §1
Rattus norvegicus [6] = assay: Increase in insulin secretion in Zucker fatty rat plasma at 0.1 mg/kg, po after 30 mins by OGTT; type: functional, organism-based; design: dose 0.1 mg/kg; summary of the method: as §1
[7] = Drug level in Wistar rat plasma at 1 mg/kg, po after 0.5 hr; type: ADME, organism-based; design: dose 1 mg/kg, route oral; conditions: read-out: Drug uptake
Summary of the method: (§2)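 Male Wistar rats, 8 weeks old, fasted overnight; single oral dose 1 mg/kg as aqueous solution. Jugular vein blood (200 µL) at 0.5, 1, 2, 6 h; plasma deproteinized with acetonitrile, supernatant analysed by LC–MS/MS (C18 column, ammonium acetate/acetonitrile eluent, ESI).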

[8] = Chemical stability in aqueous buffer solution at pH 6.8 after 6 hrs; type: physicochemical; conditions: read-out: Stability
Summary of the method: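 Residual amount determined by reverse-phase HPLC (UV 210 nm, acetonitrile–H2O buffer elution at 1.0 mL/min) after 6 h incubation at 37 °C in pH 6.8 aqueous buffer; dihydrochloride salt used for one reference compound.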

Rattus norvegicus [9] = assay: Inhibition of DPP4 activity in Zucker fatty rat plasma at 0.1 mg/kg, po after 15 mins by OGTT; type: functional, organism-based; design: dose 0.1 mg/kg; summary of the method: as §1
Rattus norvegicus [10] = assay: Inhibition of DPP4 activity in Zucker fatty rat plasma at 0.3 mg/kg, po upto 120 mins by OGTT; type: functional, organism-based; design: dose 0.3 mg/kg; summary of the method: as §1
[11] = Drug level in Wistar rat plasma at 1 mg/kg, po after 1 hr; type: ADME, organism-based; design: dose 1 mg/kg, route oral; conditions: read-out: Drug uptake; summary of the method: as §2
[12] = Drug level in Wistar rat plasma at 1 mg/kg, po after 2 hrs; type: ADME, organism-based; design: dose 1 mg/kg, route oral; conditions: read-out: Drug uptake; summary of the method: as §2
[13] = Drug level in Wistar rat plasma at 1 mg/kg, po after 6 hrs; type: ADME, organism-based; design: dose 1 mg/kg, route oral; conditions: read-out: Drug uptake; summary of the method: as §2
Dipeptidyl peptidase 4 = Dipeptidyl peptidase 4 (Homo sapiens, UniProt P27487); type: cell-free, Plasma
Chain of Dipeptidyl peptidase 4 (P27487 whole entry): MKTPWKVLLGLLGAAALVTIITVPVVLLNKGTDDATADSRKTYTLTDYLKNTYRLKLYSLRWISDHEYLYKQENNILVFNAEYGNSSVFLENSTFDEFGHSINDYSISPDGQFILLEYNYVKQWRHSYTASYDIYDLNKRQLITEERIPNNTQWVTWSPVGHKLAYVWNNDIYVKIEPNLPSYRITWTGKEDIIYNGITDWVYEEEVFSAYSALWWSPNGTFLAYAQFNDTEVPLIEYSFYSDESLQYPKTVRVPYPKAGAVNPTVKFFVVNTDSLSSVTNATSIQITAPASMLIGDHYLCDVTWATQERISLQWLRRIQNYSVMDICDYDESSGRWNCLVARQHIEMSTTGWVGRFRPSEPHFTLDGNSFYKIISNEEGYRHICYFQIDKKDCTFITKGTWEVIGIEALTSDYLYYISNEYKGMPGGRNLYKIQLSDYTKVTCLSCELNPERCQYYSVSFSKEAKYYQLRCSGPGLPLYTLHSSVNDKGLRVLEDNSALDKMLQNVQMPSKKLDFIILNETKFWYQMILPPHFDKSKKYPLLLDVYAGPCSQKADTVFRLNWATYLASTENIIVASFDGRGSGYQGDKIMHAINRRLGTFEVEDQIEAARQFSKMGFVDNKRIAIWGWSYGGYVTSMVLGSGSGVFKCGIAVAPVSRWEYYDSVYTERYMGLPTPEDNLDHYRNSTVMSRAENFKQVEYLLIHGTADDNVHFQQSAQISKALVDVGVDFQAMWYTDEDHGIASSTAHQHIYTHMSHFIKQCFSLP

SMILES: CC(C)(CO)NCC(=O)N1C[C@@H](F)C[C@H]1C#N
- Activity (Rattus norvegicus [1]): Active
- Activity (Rattus norvegicus [2]): Active
- Activity (Rattus norvegicus [3]): Active
- Activity (Rattus norvegicus [4]): Active
- Activity (Rattus norvegicus [5]): Active
- Activity (Rattus norvegicus [6]): Active
- concentration at 0.5 h [7]: 355 ng/mL
- remaining at 6 h [8]: 96%
- Activity (Rattus norvegicus [9]): Active
- Activity (Rattus norvegicus [10]): Active
- concentration at 1 h [11]: 274 ng/mL
- concentration at 2 h [12]: 168 ng/mL
- concentration at 6 h [13]: 31 ng/mL

SMILES: CC(C)CNCC(C)(C)NCC(=O)N1C[C@@H](F)C[C@H]1C#N
- IC50 (Dipeptidyl peptidase 4): > 316 nM

SMILES: C#CC(CC)(CC)NCC(=O)N1C[C@@H](F)C[C@H]1C#N
- IC50 (Dipeptidyl peptidase 4): > 316 nM

SMILES: N#Cc1ccc(NCCNCC(=O)N2C[C@@H](F)C[C@H]2C#N)nc1
- remaining at 6 h [8]: 86%

SMILES: CC[C@H](C)[C@@H](N)C(=O)N1C[C@@H](F)C[C@H]1C#N
- concentration at 0.5 h [7]: 195 ng/mL
- remaining at 6 h [8]: 70%
- concentration at 1 h [11]: 24 ng/mL
- concentration at 2 h [12]: 5 ng/mL
- concentration at 6 h [13]: 1 ng/mL

SMILES: N#Cc1ccc(NCCNCC(=O)N2C[C@@H](F)C[C@H]2C#N)nc1.O=C(O)/C=C\C(=O)O
- concentration at 0.5 h [7]: 157 ng/mL
- concentration at 1 h [11]: 62 ng/mL
- concentration at 2 h [12]: 8 ng/mL
- concentration at 6 h [13]: 6 ng/mL
